iPSC survival up – hiPSC single-cell survival enhancement. 360,000 tested, 0.044% active. survival enhancement, % at 20 µM. ATPlite luminescence; 100% = ROCK inhibitor wells, 0% = DMSO; in the data active means survival enhancement above about 18%;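 further: cells exposed to compounds for 16 hours before the ATP read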
APOBEC3A inh – inhibitors of human APOBEC3A DNA deaminase. P31941. recombinant A3A, FAM/TAMRA ssDNA deamination fluorescence. inhibition, % at 20 µM. 330,000 tested, 0.41% active;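 active means at least 40% inhibition at 20 µM here, with at most 30% in a related deaminase screen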;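 further: plate controls were A3A with DMSO for no effect and wells lacking A3A enzyme for full effect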
Target sequence (P31941 whole entry, looked up): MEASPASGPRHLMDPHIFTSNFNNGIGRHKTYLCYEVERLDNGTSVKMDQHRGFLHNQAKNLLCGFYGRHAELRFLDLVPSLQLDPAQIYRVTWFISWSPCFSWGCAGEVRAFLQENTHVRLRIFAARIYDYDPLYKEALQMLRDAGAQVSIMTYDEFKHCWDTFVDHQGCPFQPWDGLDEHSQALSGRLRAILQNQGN
HKDC1 inhibitor – HKDC1 (human) hexokinase inhibition; Q2TB90; recombinant HKDC1, G6PDH/diaphorase resazurin coupled fluorescence; inhibition, % at 20 µM; 340,000 tested, 0.16% active; AID 493160;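 active means inhibition above about 35% when tested at 20 µM, limit read from the data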;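 further: plate controls were DMSO wells with enzyme for no effect and DMSO wells lacking enzyme for full effect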
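Material: recombinant HKDC1 hexokinase; Amount: HKDC1 at 5 µg/mL; Medium: Tris pH 8.0 buffer with MgCl2, Tween-20, BSA, BME; Schedule: 90 min reaction incubation at room temperature, dark; Technique: coupled resazurin fluorescence, excitation 525 nm, emission 613 nm.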
APOBEC3G inh – APOBEC3G (human) deaminase inhibition; Q9HC16; recombinant A3G, ssDNA deamination FAM/TAMRA fluorescence; inhibition, % at 20 µM; 330,000 tested, 0.28% active;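 active means inhibition of at least 40% at 20 µM, with no more than 30% in the related APOBEC3A deaminase screen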;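 further: plate controls were DMSO wells with A3G for no effect and wells lacking A3G enzyme for full effect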
Target sequence (Q9HC16 whole entry, looked up): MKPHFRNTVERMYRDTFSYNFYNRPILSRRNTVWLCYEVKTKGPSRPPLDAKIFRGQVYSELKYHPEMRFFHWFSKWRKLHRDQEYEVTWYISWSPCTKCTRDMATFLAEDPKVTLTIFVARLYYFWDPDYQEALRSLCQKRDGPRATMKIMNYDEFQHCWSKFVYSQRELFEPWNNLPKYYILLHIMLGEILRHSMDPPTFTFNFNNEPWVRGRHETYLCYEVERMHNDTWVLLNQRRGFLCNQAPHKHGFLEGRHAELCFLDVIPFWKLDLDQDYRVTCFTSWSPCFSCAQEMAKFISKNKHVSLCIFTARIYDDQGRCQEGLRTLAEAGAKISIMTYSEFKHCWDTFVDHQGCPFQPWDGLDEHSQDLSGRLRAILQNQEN
PfG6PD inh – PfG6PD (Plasmodium falciparum) enzyme inhibition. PfGluPho enzyme, NADPH resazurin-diaphorase fluorescence. inhibition, % at 20 µM. 350,000 tested, 0.78% active. AID 504690;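 active means inhibition reaching at least a set limit at 20 µM in the primary screen, cut at about 59% in these data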;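 further: 0% = DMSO wells with substrate and 100% = DMSO wells lacking glucose-6-phosphate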
A3A conf – APOBEC3A (human) deaminase inhibition, confirmed | shares compounds with APOBEC3A inh | recombinant A3A, ssDNA deaminase UDG fluorescence assay | inhibition, % at 20 µM | 1,400 tested, 63% active | AID 493151;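 active means inhibition reaching a set limit, 80% of the first screen's cutoff, at 20 µM in any replicate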;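 further: plate controls were DMSO wells with A3A for no effect and wells lacking A3A enzyme for full effect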
UDG ctr A3A – inhibits UDG, flagging false APOBEC3A inhibitors | shares compounds with APOBEC3A inh | UDG counterscreen, FAM/TAMRA uracil oligo fluorescence | inhibition, % at 20 µM | 1,000 tested, under 10 active | AID 504714; call rule not given here
Numbers without * were called inactive; nt = not tested or not shown. Only some compounds are listed: those with a hit (about 1.4% of all), similar ones and a draw of the others.

SMILES	iPSC survival up	APOBEC3A inh	HKDC1 inhibitor	APOBEC3G inh	PfG6PD inh	A3A conf	UDG ctr A3A
COc1ccccc1OCC(=O)Nc1ccc(Cl)cc1	2	-2	10	-9	-4	nt	nt
COc1ccc(CCCc2nnc(SCC(=O)Nc3ccc(OC)cc3)o2)cc1	0	45*	-10	16	22	71*	6
Cc1[nH]c(=O)c(C#N)c(C)c1CCC(=O)Nc1cc(S(C)(=O)=O)ccc1Cl	0	73*	-5	18	-3	42*	-3
COc1cc(-c2coc3c(C(=O)NCc4cccc(Cl)c4)cccc23)ccc1O	-1	nt	nt	nt	nt	nt	nt
O=C(OCc1cc(=O)n2c(n1)sc1ccccc12)c1ccc2c(=O)n3c(nc2c1)CCC3	-1	22	-3	12	-7	nt	nt
Cc1cc(C)c2c(C)[nH]nc2n1	2	2	-3	1	-13	nt	nt
CC(C)(C)OC(=O)N1CC(O)CC1C(=O)OCC(=O)c1ccc(Cl)cc1 (stereo not drawn)	-2	42*	-7	5	-4	2	nt
Cc1[nH]n(-c2ccccc2)c(=O)c1C=Nc1ccc(S(=O)(=O)N=C(N)N)cc1	1	0	10	-5	-4	nt	nt
CCN1C(=NCCOC)N[C@@H](CCc2ccccc2)[C@H](C(=O)OC)[C@H]1C	-1	46*	3	4	-1	66*	-3
O=C(c1ccccc1Cc1ccccc1)N1CCN(S(=O)(=O)c2ccccc2[N+](=O)[O-])CC1	0	46*	-1	-1	11	22	12
COc1ccc(N2CCN(C(=O)Cc3ccc(S(=O)(=O)N4CCOCC4)s3)CC2)cc1	3	49*	7	10	-7	25	nt
CCN(CC(=O)Nc1ccc(OC)cc1)C(=O)c1cc([N+](=O)[O-])ccc1N1CCOCC1	0	0	-3	-7	18	nt	nt
CCCn1c(SC(C)C(=O)NCC2CCCO2)nc2sc3c(c2c1=O)CCC3 (stereo not drawn)	0	1	-3	-7	16	nt	nt
C[N+]1(CCCCCCC(=O)/C=N/O)CCCCCC1	-2	42*	-2	27	-4	61*	0
O=C(Nc1ccc2ncccc2c1)c1ccccc1Cl	4	46*	-3	6	-18	75*	-2
Cc1cc(Br)ccc1NC(=O)CN(C)C(=O)Cn1c(=O)cnc2ccccc21	0	66*	-4	15	1	52*	-2
Cc1noc(C)c1CSCC(=O)Nc1nc2ccc(S(C)(=O)=O)cc2s1	0	44*	0	2	-6	15	nt
Nc1ccc(Nc2ccccc2)c(S(=O)(=O)O)c1	1	67*	5	18	-6	57*	-1
C[N+]1(CC(=O)OCCCc2ccccc2)CCOCC1	2	69*	-7	24	6	92*	5
Cc1cc(C)n2nc[n+](C)c2n1	3	53*	1	22	-5	39*	-2
O=C(Nc1ccc(Br)cn1)c1coc(=O)c(Br)c1	0	62*	8	24	5	21*	-5
CCN(C(=O)COC(=O)CNC(=O)c1cccs1)c1c(N)n(Cc2ccccc2)c(=O)[nH]c1=O	0	nt	-3	nt	-2	nt	nt
CCCCn1c2c(c(=N)c3ccccc31)CCC2	0	88*	5	23	-7	41*	2
CC(C)C(=O)NNc1ccccc1	2	-3	-4	-6	-22	nt	nt
CCc1cc(C(=O)N/N=C/c2ccc(OC)cc2)c2ccccc2n1	1	-3	-4	-8	17	nt	nt
SMILES	iPSC survival up	APOBEC3A inh	HKDC1 inhibitor	APOBEC3G inh	PfG6PD inh	A3A conf	UDG ctr A3A
CCCn1c(-c2ccc(F)cc2)n[nH]c1=S	-2	-5	-7	36	21	nt	nt
COc1cc(/C=C/c2cccc[n+]2C)ccc1OCC(=O)Nc1cccc(Cl)c1	0	81*	-2	19	18	75*	3
O=C(Nc1cc2c(cc1Br)OCCCO2)c1ccccc1	-1	55*	-3	2	6	1	nt
O=C1C(=Cc2ccncc2)CCCc2ccccc21	-1	nt	nt	nt	0	nt	nt
COc1cc(C(=O)OCC(=O)N2CCCC2=O)cc(OC)c1C	0	18	2	9	-4	nt	nt
Nc1ncccc1OCc1ccc(Cl)c(Cl)c1	2	-1	-2	-8	15	nt	nt
CN1CCN(c2nnc(-c3ccccc3)c(-c3ccccc3)n2)CC1	0	66*	0	14	8	27*	-4
CN(CC(=O)Nc1c(Cl)cccc1Cl)C(=O)CNC(=O)c1ccc2ccccc2c1	0	42*	-5	-8	-5	-4	2
Cc1nnc(NC(=O)C(C)Sc2nncn2C)s1 (stereo not drawn)	-2	69*	-6	-3	0	-8	-3
Cc1ccc(C(C(=O)NC2CCCCC2)N(C(=O)Cc2c[nH]c3ccccc23)c2ccccc2C)o1 (stereo not drawn)	1	45*	-11	-8	0	7	-3
Cn1c(=O)c(-c2cc(=O)[nH][nH]2)c(O)c2ccccc21	0	1	-8	-6	-27	nt	nt
COc1cc(-n2nnnc2SC)c(OC)cc1Cl	0	5	10	-3	-1	nt	nt
COC(=O)c1cc(C(=O)OCC(=O)c2ccc3c(c2)NC(=O)CO3)cc([N+](=O)[O-])c1	2	5	-2	11	-4	nt	nt
COc1ccc(CC2(CO)CCN(S(=O)(=O)c3cccc4cccnc34)CC2)cc1	0	0	-5	-2	10	nt	nt
CCC(C)(C)n1nnnc1C(c1ccc2ncccc2c1)N1CCN(c2nc3ccccc3s2)CC1 (stereo not drawn)	-2	-2	2	-1	29	nt	nt
O=C(O)c1ccc(Nc2nc3ccccc3nc2NS(=O)(=O)c2cccs2)cc1	0	-3	-3	-3	-12	nt	nt
CCN1C(=NCCOC)N[C@@H](c2cccc(F)c2)C(C(=O)OC)=C1C	3	59*	-5	16	2	71*	-3
CCN(C(=O)Cn1c(=O)oc2ccccc21)c1cccc(C)c1	0	100*	-2	5	-4	3	nt
O=C(COc1ccccc1/C=C1/NC(=O)NC1=O)Nc1ccccc1	2	46*	-11	10	0	68*	-4
CCN1C(=NCCCOC(C)C)N[C@@H](CCc2ccccc2)[C@H](C(=O)NCCCOC(C)C)[C@H]1C	-4	42*	-1	9	7	58*	-2
COc1ccc(C(CNC(=O)c2nn(-c3ccccc3)c(=O)c3ccccc23)N2CCOCC2)cc1 (stereo not drawn)	0	-2	-3	-10	-4	nt	nt
